# Compound activity deposited in PubChem BioAssay by Johns Hopkins Ion Channel Center.
# KCNQ1 block – blocks the human KCNQ1 potassium channel | AID 2642 | B-score at 10 µM | CHO-K1 KCNQ1, FluxOR thallium flux fluorescence; stronger effect = higher value | 310,000 compounds, 1.3% hits;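 active means compounds whose thallium flux B-score, printed positive for inhibition, exceeds three library SD while starting fluorescence stays within three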;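 further: channel opened by potassium depolarization with thallium stimulus after 20 min compound exposure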
# KCNK3 inh – human KCNK3 channel inhibition, primary screen | O14649 | CHO-KCNK3 thallium flux, FluxOR fluorescence; stronger effect = lower value | B-score at 10 µM | 340,000 compounds, 0.84% hits;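 active means B-score under library mean minus 4 SD, starting fluorescence ratio at most library mean plus 5 SD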;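 further: more negative B-score means stronger inhibition of thallium flux through KCNK3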
# hERG rescue – hERG (human) protection from proarrhythmic block | CHO-hERG, FluxOR thallium flux, dofetilide IC70 present | activation (rescue from dofetilide block), less the hit threshold, % at 10 µM | 310,000 compounds, 0.51% hits;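 active means activation above the mean of controls blocked by dofetilide plus 5 SD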;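 further: thallium influx through hERG after potassium depolarization seen as dye fluorescence rise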
# KCNK9 inh – inhibitors of human KCNK9 two-pore domain potassium channel; AID 488922; B-score at 10 µM; HEK293 KCNK9, FluxOR thallium flux fluorescence; stronger effect = lower value; 310,000 compounds, 1.2% hits;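 active means ratio B-score over 3 SD below the library mean, with starting fluorescence within 5 SD of its mean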;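 further: negative B-score means less thallium flux so channel inhibition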
# Target sequence (Q9NPC2 whole entry, looked up, the tested form may be a part): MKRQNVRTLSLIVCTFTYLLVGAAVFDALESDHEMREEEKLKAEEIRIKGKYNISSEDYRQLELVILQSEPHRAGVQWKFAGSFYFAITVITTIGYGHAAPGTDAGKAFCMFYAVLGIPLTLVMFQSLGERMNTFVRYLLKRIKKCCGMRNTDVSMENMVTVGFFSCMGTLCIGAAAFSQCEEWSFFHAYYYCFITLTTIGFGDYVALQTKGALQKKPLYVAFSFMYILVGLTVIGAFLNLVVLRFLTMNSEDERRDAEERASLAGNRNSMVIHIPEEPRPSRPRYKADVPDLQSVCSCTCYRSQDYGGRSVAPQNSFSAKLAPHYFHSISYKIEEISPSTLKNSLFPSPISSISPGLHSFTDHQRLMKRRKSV
# KCNQ1 pot – human KCNQ1 channel potentiation or activation; P51787; CHO-K1 KCNQ1, thallium flux FluxOR fluorescence; stronger effect = higher value; B-score at 10 µM; 310,000 compounds, 0.35% hits;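 active means fluorescence ratio B-score, a plate-corrected score, at least three library SD, with initial intensity B-score within 5 SD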
#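 Assay system: stable KCNQ1 CHO-K1 line; medium: assay buffer, equal DMSO in all wells; timing: 90 min dye loading and 20 min compound exposure, both at room temperature; technique: kinetic FluxOR thallium fluorescence, 10-s 1-Hz baseline, 110-s post-stimulus read; read-out basis: B score of baseline-normalized fluorescence ratio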
# KCNQ1 block val – reconfirmed blocker of the human KCNQ1 potassium channel. shares compounds with KCNQ1 block. KCNQ1 cell line, FluxOR thallium flux fluorescence. AID 588353. inhibition, % at 10 µM. 1,600 compounds, 93% hits;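 active means primary screen active, with duplicate mean exceeding buffer control mean plus 3 SD of buffer wells, cut at about 28% in these data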;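 further: 0% = buffer control ratio and 100% = XE991 inhibitor control ratio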
# CHO Tl flux – counter-screen for KCNQ1 inhibitors: effect in parental CHO cells; shares compounds with KCNQ1 block; parental CHO-K1, FluxOR thallium flux fluorescence ratio; stronger effect = lower value; zero means no signal rise above baseline; fluorescence ratio (Tl flux) at 10 µM; 1,600 compounds, 21% hits; AID 588366;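 active means mean of duplicate thallium-flux fluorescence ratios in parental host cells more than 5 SD below the buffer control mean, cut at about 0.38 in these data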;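 further: ratio is peak minus minimum fluorescence divided by baseline fluorescence; actives read low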
# KCNQ1 ephys val – blocks human KCNQ1 current in automated patch clamp. AID 624120. 490 compounds, 20% hits. calls only at 10 µM. KCNQ1-CHO cells. shares compounds with KCNQ1 block;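 active means KCNQ1 current drop exceeding 3 SD of negative control wells, seen in both duplicate runs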;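 further: steady state current during a 2 s step from -80 to +40 mV; negative values mean current inhibition and positive values mean potentiation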
# KCNQ2 inh – KCNQ1 inhibitor that also blocks rat KCNQ2 channel; shares compounds with KCNQ1 block; KCNQ2 cells, FluxOR thallium flux fluorescence; inhibition, % at 10 µM; 1,600 compounds, 71% hits;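 active means mean percent inhibition of the KCNQ2 thallium signal more than 5 SD above the buffer-only control wells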;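 further: KCNQ2 expressed in CHO cells; 0% = buffer control wells and 100% = XE-991 inhibitor control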
# KCNQ1-KCNE1 inh – selectivity of KCNQ1 inhibitors: inhibition of human KCNQ1/KCNE1 channel | shares compounds with KCNQ1 block | KCNQ1/KCNE1 cells, FluxOR thallium flux fluorescence | inhibition, % at 10 µM | 1,600 compounds, 77% hits;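 active means mean percent inhibition of duplicate wells above the buffer-only control mean plus 3 SD of those controls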;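 further: 0% = buffer only wells and 100% = XE-991 inhibitor control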
# * marks the source's active call; other numbers are inactive results; i = inactive; · = no result given; + = active, no number. Compounds with a hit are over-represented: about 3.1% of the library has one in this group of screens.
SMILES,KCNQ1 block,KCNK3 inh,hERG rescue,KCNK9 inh,KCNQ1 pot,KCNQ1 block val,CHO Tl flux,KCNQ2 inh,KCNQ1-KCNE1 inh,others
Cc1cccc(C(=O)OCC(=O)N(C)C(c2ccccc2)c2ccccc2)c1[N+](=O)[O-],·,i,·,·,·,·,·,·,·,
C=CCSc1nsc(NC(=O)Nc2ccc(F)cc2)n1,14*,i,-10.7,i,i,64.0*,0.506,i,i,
COCc1cc(Sc2ccc(Cl)cc2)nc(-c2ccccc2)n1,6*,i,-12.1,i,i,77.0*,0.493,90.7%*,79.5%*,
c1ccc(Cn2c(NCc3ccncc3)nc3ccccc32)cc1,i,i,-12.5,i,i,·,·,·,·,
CCCSC(=O)N(CC)CC(=O)Nc1c(CC)cccc1CC,i,i,-8.2,i,i,·,·,·,·,
CN(C(=O)c1cccc(NC(=O)Cc2ccc(NC(=O)C3CCN(C(=O)C4CC4)CC3)cc2)c1)C1CCCCC1,·,i,·,·,·,·,·,·,·,
Cc1cc(NCC2CCCCC2)nc2ccccc12,7*,i,-9.6,i,i,68.0*,0.504,i,66.5%*,
O=C1c2ccc(Br)cc2C(=O)N1c1ccc(Cc2ccncc2)cc1,15*,i,-9.9,i,i,140.0*,0.497,99.3%*,127.5%*,KCNQ1 ephys val=i
C=CCc1cccc(/C=N/NC(=O)C(=O)Nc2ccc(C)cc2)c1O,i,i,-7.8,i,i,·,·,·,·,
Cc1nc(-c2cccc(S(=O)(=O)N3CCCCC3)c2)cs1,i,i,-14.2,i,i,·,·,·,·,
CC1CN(c2ncnc3c2c(-c2ccccc2)cn3-c2ccc(F)cc2)CC(C)O1 (stereo unspecified),9*,i,-27.4,i,i,138.5*,0.416,134.7%*,137.5%*,KCNQ1 ephys val=i
COC(=O)CSC1=NS(=O)(=O)c2ccccc21,8*,i,-31.0,i,i,100.5*,0.377*,97.7%*,141.0%*,
CC(C)CCn1c(=O)c2ccccc2n2c(CCl)nnc12,i,i,-10.6,i,i,·,·,·,·,
Cc1csc2ncnc(NC3CCN(Cc4ccccc4)CC3)c12,8*,i,-17.0,i,i,26.0*,0.532,i,57.0%*,
Cc1nc2scc(C)n2c(=O)c1S(=O)(=O)N1CCN(c2ccc([N+](=O)[O-])cc2)CC1,i,i,-7.9,i,i,·,·,·,·,
CN(C)c1ccc2c3c(cccc13)C(=O)N(c1ccccc1)C2=O,i,·,-11.7,i,i,·,·,·,·,
CN(C(=O)CSc1nnc(-c2cccs2)n1C1CC1)C1CCS(=O)(=O)C1 (stereo unspecified),·,i,·,·,·,·,·,·,·,
O=C(COc1cccc(C(F)(F)F)c1)Nc1ccc(S(=O)(=O)N2CCCCC2)cc1,8*,i,-6.6,i,i,107.0*,0.504,98.7%*,67.0%*,KCNQ1 ephys val=i
CCc1noc(C)c1C(=O)N1CCCSC1=Nc1ccccc1Cl,7*,i,-16.6,i,i,80.5*,0.429,66.3%*,110.0%*,
Cc1ccc(OCCCCn2cnc3ccccc32)c(C)c1,9*,i,-11.0,i,i,115.5*,0.512,74.0%*,81.5%*,KCNQ1 ephys val=i
Brc1ccsc1-c1csc(-c2ccncc2)n1,i,i,-3.1,i,i,·,·,·,·,
COc1cccc(NC(=O)c2nc(S(C)(=O)=O)ncc2Cl)c1,7*,i,-7.0,i,i,0.0,0.427,i,51.5%*,
Cc1cccc(N2C(=O)c3cccc4c(N(C)CCO)ccc(c34)C2=O)c1,7*,i,-17.2,i,i,121.5*,0.25*,i,i,
Cc1ccc(Cl)cc1N1CCN(C(=O)c2cc3c(=O)[nH]c4ccccc4c3n2C)CC1,12*,i,-29.6,i,i,110.0*,0.512,104.3%*,i,KCNQ1 ephys val=i
CCN(CC)c1ccc(C(=O)OCC(=O)Nc2ccccc2-c2ccccc2)cc1,12*,i,-11.6,i,i,108.0*,0.438,96.0%*,161.0%*,KCNQ1 ephys val=i
SMILES,KCNQ1 block,KCNK3 inh,hERG rescue,KCNK9 inh,KCNQ1 pot,KCNQ1 block val,CHO Tl flux,KCNQ2 inh,KCNQ1-KCNE1 inh,others
O=C(N/N=C1\NC(=O)C(CO)(CO)S1)c1ccccc1,i,i,-11.4,i,i,·,·,·,·,
Cc1ccccc1OCC(=O)Nc1ccccc1-c1ccccc1,6*,i,-9.1,i,i,128.0*,0.393,113.7%*,177.5%*,KCNQ1 ephys val=i
Cc1ccc(S(=O)(=O)c2c(N)n(CCC(C)C)c3nc4ccccc4nc23)cc1,15*,i,-11.8,i,i,75.0*,0.42,i,97.0%*,
S=C(NCc1cccs1)Nc1cc(Cl)cc(Cl)c1,6*,i,-10.4,i,i,33.5*,0.537,77.7%*,i,
CCOC(=O)c1nc(NCc2ccccc2)c2ccccc2n1,i,i,-1.6,i,i,·,·,·,·,
O=C(COc1ccc(Nc2ccccc2)cc1)Nc1ccncc1,8*,i,-21.5,i,i,94.5*,0.538,i,i,
Cc1nc(Sc2ccccc2)c(C#N)cc1-c1ccccc1,6*,i,-17.0,i,i,95.0*,0.417,105.3%*,135.5%*,KCNQ1 ephys val=+
S=c1[nH]nc(-c2ccco2)n1/N=C/c1ccc(Cl)cc1Cl,i,i,-5.9,i,i,·,·,·,·,
Cc1ccc(OC(C)C(=O)N2CCN(c3ccccn3)CC2)cc1 (stereo unspecified),·,i,·,·,·,·,·,·,·,
CCc1cccc2c(C(=O)COC(=O)[C@@H]3CC(O)CN3S(=O)(=O)c3ccccc3[N+](=O)[O-])c[nH]c12 (stereo partly specified),·,i,·,·,·,·,·,·,·,
COc1ccc(NS(=O)(=O)c2ccc(-c3coc(C)n3)cc2)cc1OC,8*,i,-13.0,i,i,124.0*,0.516,83.7%*,36.5%*,KCNQ1 ephys val=i
COc1ccc(S(=O)(=O)N(C)C[C@H]2Oc3c(NC(=O)C4CCCCC4)cccc3C(=O)N([C@H](C)CO)C[C@@H]2C)cc1,·,i,·,·,·,·,·,·,·,
CC1CCN(CCCNC(=O)c2ccc3c(=O)n(Cc4ccc(Cl)cc4)c(=S)[nH]c3c2)CC1,7*,i,-44.3,i,i,0.0,0.483,i,i,
O=C(O)CCNC(=O)c1ccc(N=Nc2ccc(O)c(C(=O)O)c2)cc1,i,·,-3.9,i,i,·,·,·,·,
